From ChEMBL document CHEMBL3044983, “Antifungal activity and biotransformation of diisophorone by Botrytis cinerea” (J Agric Food Chem, 2005)
Calls of active or inactive are those of the source. The rule behind the calls is not given here.

Legend:
Botrytis cinerea [1] = assay: Antifungal activity against Botryotinia fuckeliana UCA992 assessed as inhibition of radial mycelial growth up to 100 ppm for 5 days by poisoned food technique; assay type: functional, organism-based
Summary of the method: (§1)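 Radial growth on glucose-malt-peptone-agar (pH 6.5-7.0). Test compound was added in ethanol to final 50-200 mg/L, and ethanol was equal in control and treated plates. A 1.5 cm mycelial disk from an actively growing culture was placed at the plate centre, and radial growth was followed over 8 days. Percent inhibition was taken from colony diameters relative to the negative control, as the mean of triplicates.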

Botrytis cinerea [2] = assay: Antifungal activity against Botryotinia fuckeliana UCA992 assessed as inhibition of radial mycelial growth up to 200 ppm for 5 days by poisoned food technique; assay type: functional; summary of the method: as §1
Botrytis cinerea [3] = assay: Antifungal activity against Botryotinia fuckeliana UCA992 assessed as inhibition of radial mycelial growth up to 150 ppm for 5 days by poisoned food technique; assay type: functional; summary of the method: as §1
Botrytis cinerea [4] = assay: Antifungal activity against Botryotinia fuckeliana UCA992 assessed as inhibition of radial mycelial growth for 5 days by poisoned food technique; assay type: functional, organism-based
Botrytis cinerea [5] = assay: Antifungal activity against Botryotinia fuckeliana 2100 assessed as inhibition of radial mycelial growth for 5 days by poisoned food technique; assay type: functional, organism-based
Botrytis cinerea [6] = assay: Antifungal activity against Botryotinia fuckeliana 2100 assessed as inhibition of radial mycelial growth at 50 ppm for 5 days by poisoned food technique; assay type: functional; details: Botrytis cinerea, 2100, 120 h; summary of the method: as §1
Botrytis cinerea [7] = assay: Antifungal activity against Botryotinia fuckeliana UCA992 assessed as inhibition of radial mycelial growth up to 50 ppm for 5 days by poisoned food technique; assay type: functional

Row | Compound | inhibition (Botrytis cinerea [1]) | inhibition (Botrytis cinerea [2]) | inhibition (INH) (Botrytis cinerea [3]) [%] | IC50 (Botrytis cinerea [4]) [ppm] | IC50 (Botrytis cinerea [5]) [ppm] | inhibition at 50 ppm (Botrytis cinerea [6]) [%] | inhibition (INH) (Botrytis cinerea [2]) [%] | inhibition (INH) (Botrytis cinerea [7]) [%]
1 | CC1(C)C[C@@]2(C)CC3=C(C(=O)CC(C)(C)[C@H]3O)[C@@](O)(C1)C2 | inactive | inactive | – | – | – | – | – | –
2 | CC1(C)CC(=O)C2=C(C1)[C@@H](O)[C@]1(C)CC(C)(C)C[C@@]2(O)C1 | inactive | inactive | – | – | – | – | – | –
3 | CC1(C)CC(=O)C2=C(C1)C[C@]1(C)CC(C)(C)C[C@@]2(O)C1 [DIISOPHORONE] | inactive | – | 76 | 89 | 70 | 69 | 92 | 6
4 | CC1(C)C[C@@]2(C)CC3=C(C(=O)CC(C)(C)[C@@H]3O)[C@@](O)(C1)C2 | inactive | inactive | – | – | – | – | – | –
5 | CC1(C)C[C@@]2(O)C[C@@](C)(C1)[C@H](O)C1=C2C(=O)C[C@@](C)(CO)C1 | inactive | inactive | – | – | – | – | – | –
